Laboratory results: ChEMBL document CHEMBL1150238, “Podophyllotoxin directly binds a hinge domain in E2 of HPV and inhibits an E2/E7 interaction in vitro” (Bioorg Med Chem, 2008)
Calls of active or inactive are those of the source. No cut-off for these calls is given here.

Legend:
[1] = Cytotoxicity against mouse L210 cells after 48 hrs; format: functional, cell-based; conditions: L210, 48 h
In short: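 Cells seeded at 1.0 × 10⁴ per 100 µL and preincubated 24 h at 37 °C, 5% CO2. They were then exposed to graded compound concentrations for 48 h. WST-8 reagent added for 4 h, and absorbance read at 450 nm.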

Regulatory protein E2 [2] = biological target: T1, Regulatory protein E2 (human papillomavirus 11, UniProt P04015); assay: Binding affinity to HPV11 recombinant E2 protein by surface plasmon resonance method
T1 sequence (P04015 whole entry): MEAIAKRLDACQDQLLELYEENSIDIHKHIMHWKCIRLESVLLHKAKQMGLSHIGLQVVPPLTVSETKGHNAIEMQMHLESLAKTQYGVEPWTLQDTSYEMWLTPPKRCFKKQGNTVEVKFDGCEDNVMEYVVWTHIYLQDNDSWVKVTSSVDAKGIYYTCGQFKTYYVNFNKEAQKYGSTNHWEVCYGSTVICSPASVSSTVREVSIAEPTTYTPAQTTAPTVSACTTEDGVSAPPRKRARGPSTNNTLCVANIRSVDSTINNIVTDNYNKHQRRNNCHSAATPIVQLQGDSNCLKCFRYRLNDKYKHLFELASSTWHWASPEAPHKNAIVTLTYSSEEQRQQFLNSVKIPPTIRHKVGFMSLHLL
In short: (§1)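 E2 proteins (full-length and HPV 1a domain constructs, FLAG-tagged) expressed in E. coli with 1 mM IPTG induction for 3 h and purified by FPLC. Proteins amine-coupled to sensor chip (EDC/NHS activation, 10 mM acetate pH 4.0–6.0, ethanolamine block). PT flowed at various concentrations in PBS pH 7.4, 0.005% Tween20, 5% glycerol, 5% DMSO, 20–30 µL/min, 25 °C. Reference flow cell subtracted, KD derived; replicates over two times.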

Regulatory protein E2 [3] = biological target: T2, Regulatory protein E2 (Human papillomavirus type 1a, UniProt P03118); assay: Binding affinity to HPV1a recombinant E2 protein hinge domain by surface plasmon resonance assay; in short: as §1
T2 sequence (P03118 whole entry): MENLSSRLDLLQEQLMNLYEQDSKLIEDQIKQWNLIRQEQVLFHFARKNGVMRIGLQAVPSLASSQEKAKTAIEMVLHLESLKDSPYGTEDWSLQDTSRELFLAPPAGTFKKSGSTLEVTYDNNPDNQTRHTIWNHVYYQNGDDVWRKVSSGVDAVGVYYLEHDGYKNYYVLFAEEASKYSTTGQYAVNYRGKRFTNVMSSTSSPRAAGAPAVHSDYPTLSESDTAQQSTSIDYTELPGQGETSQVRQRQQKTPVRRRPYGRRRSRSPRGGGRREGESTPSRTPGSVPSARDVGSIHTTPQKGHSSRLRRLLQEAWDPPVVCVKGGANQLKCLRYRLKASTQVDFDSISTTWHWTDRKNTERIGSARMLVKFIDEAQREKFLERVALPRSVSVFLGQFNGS

[4] = biological target: T3, Regulatory protein E2 (Human papillomavirus type 1a) (UniProt P03118); assay: Inhibition of HPV1a E2-E7 protein interaction at 500 uM assessed as rate of E2 binding to E7 protein by surface plasmon resonance method; design: scale not given: the % may be the effect or the level left
T3 sequence (whole entry): T2 sequence (P03118 whole entry)
In short: (§2)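 SPR competition format: E2 protein at 0.1 µM was mixed with PT in 5% DMSO and injected at 30 µL/min, 25 °C. Bound E2 amount was compared at 115 s after injection. Buffer alone and PT without E2 served as sensorgram controls.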

Regulatory protein E2 [5] = biological target: T2, Regulatory protein E2; assay: Binding affinity to HPV1a recombinant E2 protein activator domain by surface plasmon resonance assay; in short: as §1
Regulatory protein E2 [6] = biological target: T4, Regulatory protein E2 (Human papillomavirus 16, UniProt P03120); assay: Binding affinity to HPV16 recombinant E2 protein by surface plasmon resonance method; in short: as §1
T4 sequence (P03120 whole entry): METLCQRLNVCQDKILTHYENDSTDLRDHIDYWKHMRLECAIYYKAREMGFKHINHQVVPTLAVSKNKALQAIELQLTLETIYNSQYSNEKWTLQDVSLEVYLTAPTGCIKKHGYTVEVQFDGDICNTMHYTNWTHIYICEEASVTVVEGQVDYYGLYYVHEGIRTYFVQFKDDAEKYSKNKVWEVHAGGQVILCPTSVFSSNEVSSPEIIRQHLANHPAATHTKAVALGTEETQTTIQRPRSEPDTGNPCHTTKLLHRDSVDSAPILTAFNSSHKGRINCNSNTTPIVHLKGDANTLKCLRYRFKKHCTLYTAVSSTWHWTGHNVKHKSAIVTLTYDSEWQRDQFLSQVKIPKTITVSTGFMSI

Regulatory protein E2 [7] = biological target: T2, Regulatory protein E2; assay: Binding affinity to HPV1a recombinant E2 protein by surface plasmon resonance method; in short: as §1
Regulatory protein E2 [8] = biological target: T2, Regulatory protein E2; assay: Binding affinity to HPV1a recombinant E2 protein DNA binding domain by surface plasmon resonance assay; in short: as §1
[9] = biological target: T3, Regulatory protein E2 (Human papillomavirus type 1a); assay: Inhibition of HPV1a recombinant E2 protein-DNA interaction by electron mobility shift assay
[10] = biological target: T3, Regulatory protein E2 (Human papillomavirus type 1a); assay: Inhibition of HPV1a E2-E7 protein interaction at 250 uM assessed as rate of E2 binding to E7 protein by surface plasmon resonance method; design: scale not given: the % may be the effect or the level left; in short: as §2

SMILES | IC50 [1] | Kd (Regulatory protein E2 [2]) | Kd (Regulatory protein E2 [3]) | Activity [4] | Kd (Regulatory protein E2 [5]) | Kd (Regulatory protein E2 [6]) | Kd (Regulatory protein E2 [7]) | Kd (Regulatory protein E2 [8]) | Activity [9] | Activity [10]
COc1cc([C@@H]2c3cc4c(cc3[C@H](OC(=O)CCCCCNC(=O)CCCC[C@@H]3SC[C@@H]5NC(=O)N[C@@H]53)[C@H]3COC(=O)[C@H]23)OCO4)cc(OC)c1OC | 400 nM | – | – | – | – | – | – | – | – | –
COc1cc([C@@H]2c3cc4c(cc3[C@H](O)[C@H]3COC(=O)[C@H]23)OCO4)cc(OC)c1OC [PODOFILOX] | 7 nM | 20.1 µM | 1050 nM | 49.1% | > 400 µM | 70.5 µM | 24.1 µM | > 400 µM | inactive | 60.6%
COc1cc([C@@H]2c3cc4c(cc3[C@@H](O[C@@H]3O[C@@H]5CO[C@@H](C)O[C@H]5[C@H](O)[C@H]3O)[C@H]3COC(=O)[C@H]23)OCO4)cc(OC)c1O [ETOPOSIDE] | – | – | – | – | – | – | 210 µM | – | – | 82%
